{"source": "ChEMBL document CHEMBL3868590", "about": "“Quambalarine B, a Secondary Metabolite from Quambalaria cyanescens with Potential Anticancer Properties” (J Nat Prod, 2016)", "key": {"[1]": {"experiment": "Downregulation of P70S6K protein expression in human Jurkat cells up to 20 umol/L measured after 24 hrs by immunoblot analysis", "format": "functional, cell-based", "procedure,_shortened": "(§1)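 Cells prepared as for RT-qPCR (7.5 × 10^5 cells/mL). Treated either with the line-specific EC50 concentration over a time course, or 24 h with graded concentrations up to that EC50. Cells washed with phosphatase inhibitors and lysed in RIPA; 40 μg protein per lane on SDS-PAGE, then nitrocellulose. Immunoblotted for C-MYC, P70S6K, p-P70S6K (Ser424) and actin.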"}, "[2]": {"molecular_target": "Myc proto-oncogene protein (Homo sapiens) (UniProt P01106)", "sequence (P01106 whole entry)": "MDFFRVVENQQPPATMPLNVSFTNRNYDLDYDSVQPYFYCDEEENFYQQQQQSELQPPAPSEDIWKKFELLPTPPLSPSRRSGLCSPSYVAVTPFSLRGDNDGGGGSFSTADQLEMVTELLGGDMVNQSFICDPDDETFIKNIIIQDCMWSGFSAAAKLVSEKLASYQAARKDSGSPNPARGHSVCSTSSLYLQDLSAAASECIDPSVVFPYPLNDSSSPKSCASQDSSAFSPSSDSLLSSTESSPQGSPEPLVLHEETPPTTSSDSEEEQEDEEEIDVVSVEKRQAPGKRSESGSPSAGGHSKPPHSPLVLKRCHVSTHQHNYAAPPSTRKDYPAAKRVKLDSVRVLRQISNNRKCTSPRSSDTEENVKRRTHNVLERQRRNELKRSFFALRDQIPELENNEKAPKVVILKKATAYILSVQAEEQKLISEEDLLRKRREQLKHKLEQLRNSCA", "experiment": "Inhibition of C-MYC in human Jurkat cells assessed as decrease in PKM2 level at EC50 measured after 24 hrs by RT-qPCR analysis", "format": "cell-based"}, "[3]": {"experiment": "Cytotoxicity against human NALM6 cells assessed as reduction in viable cells measured after 24 hrs by Hoechst-33258 staining-based FACS analysis", "format": "functional, cell-based", "settings": "NALM-6, 24 h", "procedure,_shortened": "(§2)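 Leukemic lines kept in RPMI1640 with 10% FBS, penicillin/streptomycin, 37 °C, 5% CO2. Seeded at 2 × 10^5 cells/mL and exposed 24 h to a range of compound concentrations (DMSO stock); medium and DMSO negative controls. Live fraction taken from Hoechst 33258-negative singlets by flow cytometry. EC50 from five-parameter nonlinear regression.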"}, "[4]": {"experiment": "Cytotoxicity against CD14+ monocytes in human PBMC population assessed as viable cells at 100 umol/L measured after 24 hrs by Hoechst-33258 staining-based FACS analysis (reference value: 13.8%)", "format": "toxicity, cell-based, Monocyte", "settings": "read-out: Activity", "procedure,_shortened": "(§3)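 PBMC were isolated from blood on a Ficoll-Paque gradient and seeded at 1 × 10^5 cells/well in 400 μL RPMI1640. Cells were exposed to a range of compound concentrations for 24 h. Viable CD3+, CD14+ and CD20+ populations were measured as Hoechst 33258-negative singlets by flow cytometry. EC50 was obtained by five-parameter nonlinear regression.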"}, "[5]": {"experiment": "Cytotoxicity against PHA/LPS-stimulated CD3-positive T-lymphocytes in eFluor-670-labeled human PBMC assessed as proliferation index at 2 umol/L administered post 18 hrs of PHA/LPS-stimulation measured after 72 hrs by Hoechst-33258 staining-based FACS analysis (reference value: 1.58)", "format": "toxicity", "settings": "t-cell, 2 µM", "procedure,_shortened": "(§4)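 PBMC were labelled with 1 μmol/L CPD, stimulated with PHA (5 μg/mL) plus LPS (1 μg/mL), and seeded at 3 × 10^5 cells/well in 300 μL. Compound was added after 18 h and left for 72 h. Cells were stained with anti-CD3. Unstimulated cells set the CPD+ gate. Proliferation index, division index and % divided were calculated for CPD+CD3+ Hoechst-negative cells.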"}, "[6]": {"molecular_target": "Myc proto-oncogene protein (Homo sapiens) (UniProt P01106)", "experiment": "Inhibition of C-MYC in human REH cells assessed as decrease in PKM2 level at EC50 measured after 24 hrs by RT-qPCR analysis", "format": "cell-based"}, "[7]": {"molecular_target": "Myc proto-oncogene protein (Homo sapiens) (UniProt P01106)", "experiment": "Inhibition of C-MYC in human REH cells assessed as decrease in LDHA level at EC50 measured after 24 hrs by RT-qPCR analysis", "format": "cell-based"}, "[8]": {"test_system": "NALM-6", "experiment": "Cytostatic activity against human NALM6 cells at 2 umol/L measured after 4 to 5 days using Burker counting chamber", "format": "functional, cell-based", "procedure,_shortened": "(§5)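 Cells were seeded at 2.5 × 10^5 cells/mL in DMSO-containing medium, with or without 2 μmol/L compound. Cells were counted daily in a Bürker chamber. PDL was calculated as log(Nf/N0)/log 2 over 6 days. Values are mean ± SD of three experiments, compared with DMSO controls.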"}, "[9]": {"experiment": "Cytotoxicity against CD3+ T-lymphocytes in human PBMC population assessed as reduction in viable cells measured after 24 hrs by Hoechst-33258 staining-based FACS analysis", "format": "toxicity, cell-based, T-cell", "procedure,_shortened": "as §3"}, "[10]": {"test_system": "REH", "experiment": "Inhibition of P70S6K in human REH cells assessed as decrease in C-MYC expression measured after 24 hrs by immunoblot analysis", "format": "cell-based", "procedure,_shortened": "as §1"}, "[11]": {"test_system": "Jurkat", "experiment": "Cytostatic activity against eFluor670-labelled human Jurkat cells assessed as live cells at 2 umol/L measured on day 2 by Hoechst-33258 staining-based FACS analysis (reference value: 97%)", "format": "functional"}, "[12]": {"test_system": "REH", "experiment": "Decrease in C-MYC mRNA level in human REH cells at EC50 measured after 24 hrs by RT-qPCR analysis", "format": "functional, cell-based"}, "[13]": {"test_system": "Jurkat", "experiment": "Cytostatic activity against human Jurkat cells assessed as population doubling level at 2 umol/L after 6 days using Burker counting chamber (reference value: 3.25)", "format": "functional", "procedure,_shortened": "as §5"}, "[14]": {"test_system": "REH", "experiment": "Inhibition of P70S6K in human REH cells assessed as decrease in phosphorylated P70S6K expression at EC50 by immunoblot analysis", "format": "cell-based", "settings": "TDE = time-dependent effect", "procedure,_shortened": "as §1"}, "[15]": {"test_system": "Jurkat", "experiment": "Inhibition of P70S6K in human Jurkat cells assessed as decrease in c-MYC expression at EC50 up to 24 hrs by immunoblot analysis", "format": "cell-based", "procedure,_shortened": "as §1"}, "[16]": {"test_system": "Jurkat", "experiment": "Cytostatic activity against eFluor670-labelled human Jurkat cells assessed as live cells at 2 umol/L measured on day 1 by Hoechst-33258 staining-based FACS analysis (reference value: 98.2%)", "format": "functional"}, "[17]": {"molecular_target": "Myc proto-oncogene protein (Homo sapiens) (UniProt P01106)", "experiment": "Inhibition of C-MYC in human NALM6 cells assessed as decrease in PKM2 level at EC50 measured after 24 hrs by RT-qPCR analysis", "format": "cell-based", "settings": "NALM-6"}, "[18]": {"test_system": "REH", "experiment": "Cytostatic activity against eFluor670-labelled human REH cells assessed as live cells at 2 umol/L measured on day 2 by Hoechst-33258 staining-based FACS analysis (reference value: 90.8%)", "format": "functional"}, "[19]": {"test_system": "REH", "experiment": "Cytostatic activity against eFluor670-labelled human REH cells assessed as live cells at 2 umol/L measured on day 5 by Hoechst-33258 staining-based FACS analysis (reference value: 85.6%)", "format": "functional"}, "[20]": {"test_system": "REH", "experiment": "Cytostatic activity against eFluor670-labelled human REH cells assessed as live cells at 2 umol/L measured immediately after compound addition by Hoechst-33258 staining-based FACS analysis (reference value: 44.1%)", "format": "functional"}, "[21]": {"experiment": "Downregulation of P70S6K protein expression in human NALM6 cells at EC50 measured after 24 hrs by immunoblot analysis", "format": "functional, cell-based", "settings": "NALM-6", "procedure,_shortened": "as §1"}, "[22]": {"test_system": "Jurkat", "experiment": "Inhibition of P70S6K in human Jurkat cells assessed as decrease in C-MYC expression measured after 24 hrs by immunoblot analysis", "format": "cell-based", "procedure,_shortened": "as §1"}, "[23]": {"experiment": "Downregulation of P70S6K protein expression in human REH cells at EC50 measured after 24 hrs by immunoblot analysis", "format": "functional, cell-based", "procedure,_shortened": "as §1"}, "[24]": {"test_system": "Jurkat", "experiment": "Cytostatic activity against eFluor670-labelled human Jurkat cells assessed as live cells at 2 umol/L measured on day 5 by Hoechst-33258 staining-based FACS analysis (reference value: 97%)", "format": "functional"}, "[25]": {"experiment": "Cytotoxicity against human Jurkat cells assessed as reduction in viable cells measured after 24 hrs by Hoechst-33258 staining-based FACS analysis", "format": "functional, cell-based", "procedure,_shortened": "as §2"}, "[26]": {"experiment": "Cytotoxicity against PHA/LPS-stimulated CD3-positive T-lymphocytes in eFluor-670-labeled human PBMC assessed as divided cells at 2 umol/L administered post 18 hrs of PHA/LPS-stimulation measured after 72 hrs by Hoechst-33258 staining-based FACS analysis (reference value: 24.2%)", "format": "toxicity", "settings": "t-cell, 2 µM", "procedure,_shortened": "as §4"}, "[27]": {"test_system": "REH", "experiment": "Cytostatic activity against eFluor670-labelled human REH cells assessed as live cells at 2 umol/L measured on day 3 by Hoechst-33258 staining-based FACS analysis (reference value: 90.2%)", "format": "functional"}}, "note": "The source made the active and inactive calls. The rule behind the calls is not given here.", "data": [{"smiles": "CCCCCC(=O)C1=C(O)C(=O)c2c(O)c(O)cc(O)c2C1=O", "values": [{"measurement": "inhibition", "setting": "[1]", "value": "Active"}, {"measurement": "inhibition", "setting": "[2]", "value": "Active"}, {"measurement": "EC50", "setting": "[3]", "value": 16.7, "unit": "µM"}, {"measurement": "viability at 24 h, 100 µM", "setting": "[4]", "value": 0.21, "unit": "%"}, {"measurement": "Activity_index", "setting": "[5]", "value": 1.23}, {"measurement": "inhibition", "setting": "[6]", "value": "Active"}, {"measurement": "inhibition", "setting": "[7]", "value": "Active"}, {"measurement": "Activity", "setting": "[8]", "value": "Active"}, {"measurement": "EC50 at 24 h", "setting": "[9]", "value": 65.7, "unit": "µM"}, {"measurement": "inhibition", "setting": "[10]", "value": "Dose-dependent effect"}, {"measurement": "Activity", "setting": "[11]", "value": 70.1, "unit": "%"}, {"measurement": "Activity", "setting": "[12]", "value": "Active"}, {"measurement": "Activity", "setting": "[13]", "value": 1.64}, {"measurement": "inhibition", "setting": "[14]", "value": "Tde"}, {"measurement": "inhibition", "setting": "[15]", "value": "Active"}, {"measurement": "Activity", "setting": "[16]", "value": 88.4, "unit": "%"}, {"measurement": "inhibition", "setting": "[17]", "value": "Active"}, {"measurement": "Activity", "setting": "[18]", "value": 40.2, "unit": "%"}, {"measurement": "Activity", "setting": "[19]", "value": 4.17, "unit": "%"}, {"measurement": "Activity", "setting": "[20]", "value": 44.1, "unit": "%"}, {"measurement": "Activity", "setting": "[21]", "value": "Active"}, {"measurement": "inhibition", "setting": "[22]", "value": "Dose-dependent effect"}, {"measurement": "Activity", "setting": "[23]", "value": "Active"}, {"measurement": "Activity", "setting": "[24]", "value": 25.5, "unit": "%"}, {"measurement": "EC50", "setting": "[25]", "value": 7.41, "unit": "µM"}, {"measurement": "Activity", "setting": "[26]", "value": 15.9, "unit": "%"}, {"measurement": "Activity", "setting": "[27]", "value": 15.8, "unit": "%"}]}]}
